According to ChEMBL document CHEMBL5661979, “Pharmacological inhibition of BMK1 suppresses tumor growth through promyelocytic leukemia protein” (Cancer Cell, 2010):

Legend:
[1] = biological target: T1, Serine/threonine-protein kinase 4 (Homo sapiens) (UniProt Q13043); assay: Inhibition of MST1 in human HeLa cells lysate at 2 uM pre incubated for 15 mins followed by ATP acyl phosphate probe addition and measured after 10 mins by LC-MS/MS analysis relative to control; assay type: subcellular; conditions: time 25.0 min
T1 sequence (whole entry): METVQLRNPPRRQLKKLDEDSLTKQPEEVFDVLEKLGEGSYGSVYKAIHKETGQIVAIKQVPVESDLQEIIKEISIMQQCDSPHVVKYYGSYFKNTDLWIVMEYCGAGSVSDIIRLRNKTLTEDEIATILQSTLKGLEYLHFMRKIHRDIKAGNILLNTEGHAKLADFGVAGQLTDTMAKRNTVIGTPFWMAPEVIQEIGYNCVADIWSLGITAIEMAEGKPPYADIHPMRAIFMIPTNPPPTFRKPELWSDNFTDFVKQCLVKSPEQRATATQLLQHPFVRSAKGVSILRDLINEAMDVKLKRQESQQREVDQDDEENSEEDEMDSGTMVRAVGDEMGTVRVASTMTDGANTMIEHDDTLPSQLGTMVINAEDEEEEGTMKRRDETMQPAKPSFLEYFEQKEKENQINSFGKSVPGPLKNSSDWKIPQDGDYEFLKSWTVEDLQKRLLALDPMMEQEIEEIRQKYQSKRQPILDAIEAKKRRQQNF

[2] = Volume of distribution at steady state in Sprague-Dawley rat at 1 mg/kg, iv measured up to 8 hrs by LC-MS/MS analysis; assay type: ADME, organism-based; conditions: in vivo, read-out: Vdss
[3] = biological target: Epidermal growth factor receptor (Homo sapiens, UniProt P00533); assay: Inhibition of EGFR in human HeLa cells lysate at 10 uM pre incubated for 15 mins followed by ADP acyl phosphate probe addition and measured after 10 mins by LC-MS/MS analysis relative to control; assay type: subcellular; conditions: time 25.0 min
[4] = biological target: Serine/threonine-protein kinase 24 (Homo sapiens, UniProt Q9Y6E0); assay: Inhibition of MST3 in human HeLa cells lysate pre incubated for 15 mins followed by ATP acyl phosphate probe addition and measured after 10 mins by LC-MS/MS analysis; assay type: subcellular
[5] = Inhibition of CDK5/PRKX/PRKY in human HeLa cells lysate at 2 uM pre incubated for 15 mins followed by ADP acyl phosphate probe addition and measured after 10 mins by LC-MS/MS analysis relative to control; conditions: 25 min, condition cancer
How it was run: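 KiNativ profiling in HeLa lysate (5 mg/mL total protein). Lysate incubated 15 min with inhibitor at 50, 10, 2, 0.8 or 0 μM. ATP or ADP acylphosphate probe then added (5 μM final) and reacted 10 min. Reaction stopped with urea and analysed by targeted MS, using up to four fragment ions per kinase peptide-probe conjugate. % inhibition taken against untreated lysate. Run in duplicate.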

[6] = biological target: T2, Serine/threonine-protein kinase D3 (Homo sapiens) (UniProt O94806); assay: Inhibition of PKD3 in human HeLa cells lysate at 50 uM pre incubated for 15 mins followed by ADP acyl phosphate probe addition and measured after 10 mins by LC-MS/MS analysis relative to control; assay type: subcellular; conditions: time 25.0 min
T2 sequence (whole entry): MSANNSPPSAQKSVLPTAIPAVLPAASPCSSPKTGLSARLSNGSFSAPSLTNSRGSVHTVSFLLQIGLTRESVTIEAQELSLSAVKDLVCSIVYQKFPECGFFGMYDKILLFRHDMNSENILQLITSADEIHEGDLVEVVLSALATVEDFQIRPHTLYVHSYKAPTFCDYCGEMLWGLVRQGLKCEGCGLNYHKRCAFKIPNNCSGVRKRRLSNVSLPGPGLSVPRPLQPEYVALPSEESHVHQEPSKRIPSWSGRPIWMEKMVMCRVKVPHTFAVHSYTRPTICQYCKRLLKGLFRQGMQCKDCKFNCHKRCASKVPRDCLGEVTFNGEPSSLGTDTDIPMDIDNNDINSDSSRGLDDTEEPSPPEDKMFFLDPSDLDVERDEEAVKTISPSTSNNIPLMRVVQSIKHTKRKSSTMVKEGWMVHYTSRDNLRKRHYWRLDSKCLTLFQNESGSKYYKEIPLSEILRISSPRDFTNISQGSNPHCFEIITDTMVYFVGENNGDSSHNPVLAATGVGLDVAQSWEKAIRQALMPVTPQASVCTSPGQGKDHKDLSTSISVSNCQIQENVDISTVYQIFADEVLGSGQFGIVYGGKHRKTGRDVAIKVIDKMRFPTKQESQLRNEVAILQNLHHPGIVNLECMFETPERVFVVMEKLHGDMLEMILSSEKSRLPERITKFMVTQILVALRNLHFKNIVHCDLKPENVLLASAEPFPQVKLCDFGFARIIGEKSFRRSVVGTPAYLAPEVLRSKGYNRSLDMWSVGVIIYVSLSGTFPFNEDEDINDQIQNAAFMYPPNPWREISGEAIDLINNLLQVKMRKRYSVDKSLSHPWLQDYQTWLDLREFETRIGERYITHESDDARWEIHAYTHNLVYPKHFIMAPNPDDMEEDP

[7] = biological target: Calcium/calmodulin-dependent protein kinase type 1D (Homo sapiens, UniProt Q8IU85); assay: Inhibition of CAMK1d in human HeLa cells lysate at 2 uM pre incubated for 15 mins followed by ADP acyl phosphate probe addition and measured after 10 mins by LC-MS/MS analysis relative to control; assay type: subcellular; conditions: time 25.0 min
How it was run: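 KiNativ-type profiling in HeLa lysate (5 mg/mL total protein). Lysate preincubated 15 min with inhibitor at 50, 10, 2, 0.8 or 0 μM, then ATP or ADP acylphosphate probe added (5 μM final) for 10 min. Reaction stopped with urea and analysed by targeted MS, using up to four fragment ions per kinase peptide-probe conjugate. % inhibition calculated against untreated lysate. Duplicate reactions.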

[8] = biological target: Interferon-induced, double-stranded RNA-activated protein kinase (Homo sapiens, UniProt P19525); assay: Inhibition of PKR in human HeLa cells lysate at 2 uM pre incubated for 15 mins followed by ATP acyl phosphate probe addition and measured after 10 mins by LC-MS/MS analysis relative to control; assay type: subcellular; conditions: time 25.0 min
[9] = biological target: T3, Phosphatidylinositol 5-phosphate 4-kinase type-2 alpha (Homo sapiens) (UniProt P48426); assay: Inhibition of PIP5K2A LIP1 site in human HeLa cells lysate at 10 uM pre incubated for 15 mins followed by ADP acyl phosphate probe addition and measured after 10 mins by LC-MS/MS analysis relative to control; assay type: subcellular; conditions: time 25.0 min
T3 sequence (whole entry): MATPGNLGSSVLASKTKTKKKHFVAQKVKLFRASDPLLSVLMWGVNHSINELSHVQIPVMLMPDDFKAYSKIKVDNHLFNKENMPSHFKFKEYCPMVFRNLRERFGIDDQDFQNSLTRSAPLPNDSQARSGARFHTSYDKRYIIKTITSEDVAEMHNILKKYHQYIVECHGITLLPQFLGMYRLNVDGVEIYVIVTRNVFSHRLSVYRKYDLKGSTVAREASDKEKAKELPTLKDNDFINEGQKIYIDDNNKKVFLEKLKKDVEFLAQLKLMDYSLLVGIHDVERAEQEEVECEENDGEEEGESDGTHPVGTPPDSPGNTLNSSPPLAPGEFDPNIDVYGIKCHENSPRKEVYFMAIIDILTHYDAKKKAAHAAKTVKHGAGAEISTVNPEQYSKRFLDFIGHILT

Calcium/calmodulin-dependent protein kinase type 1D, sequence (Q8IU85 whole entry, looked up, the tested form may be a part): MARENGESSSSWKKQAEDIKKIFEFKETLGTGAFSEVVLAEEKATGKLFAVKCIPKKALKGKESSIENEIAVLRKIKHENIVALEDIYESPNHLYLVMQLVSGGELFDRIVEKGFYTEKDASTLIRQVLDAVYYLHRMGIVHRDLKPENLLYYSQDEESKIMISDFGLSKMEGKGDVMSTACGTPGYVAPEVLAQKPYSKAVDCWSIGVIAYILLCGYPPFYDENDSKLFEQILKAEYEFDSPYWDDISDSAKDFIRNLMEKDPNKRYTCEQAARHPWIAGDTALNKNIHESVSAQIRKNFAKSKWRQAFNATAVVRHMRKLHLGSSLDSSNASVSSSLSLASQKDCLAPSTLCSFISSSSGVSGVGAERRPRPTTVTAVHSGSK
Interferon-induced, double-stranded RNA-activated protein kinase, sequence (P19525 whole entry): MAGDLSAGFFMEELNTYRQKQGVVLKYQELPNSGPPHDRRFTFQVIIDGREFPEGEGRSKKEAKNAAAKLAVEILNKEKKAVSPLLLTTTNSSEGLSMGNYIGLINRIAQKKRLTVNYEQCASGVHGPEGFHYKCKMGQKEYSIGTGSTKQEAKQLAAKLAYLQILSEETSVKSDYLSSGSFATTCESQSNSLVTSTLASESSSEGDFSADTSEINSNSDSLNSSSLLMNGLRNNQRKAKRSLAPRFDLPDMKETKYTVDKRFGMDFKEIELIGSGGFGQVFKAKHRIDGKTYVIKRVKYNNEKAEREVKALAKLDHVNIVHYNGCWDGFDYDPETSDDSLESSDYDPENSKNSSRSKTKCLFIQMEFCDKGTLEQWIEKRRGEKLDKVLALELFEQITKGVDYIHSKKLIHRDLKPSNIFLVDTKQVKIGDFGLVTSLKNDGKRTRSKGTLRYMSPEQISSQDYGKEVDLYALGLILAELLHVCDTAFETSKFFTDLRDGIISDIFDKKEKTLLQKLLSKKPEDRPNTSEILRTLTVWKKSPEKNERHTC
Epidermal growth factor receptor, sequence (P00533 whole entry): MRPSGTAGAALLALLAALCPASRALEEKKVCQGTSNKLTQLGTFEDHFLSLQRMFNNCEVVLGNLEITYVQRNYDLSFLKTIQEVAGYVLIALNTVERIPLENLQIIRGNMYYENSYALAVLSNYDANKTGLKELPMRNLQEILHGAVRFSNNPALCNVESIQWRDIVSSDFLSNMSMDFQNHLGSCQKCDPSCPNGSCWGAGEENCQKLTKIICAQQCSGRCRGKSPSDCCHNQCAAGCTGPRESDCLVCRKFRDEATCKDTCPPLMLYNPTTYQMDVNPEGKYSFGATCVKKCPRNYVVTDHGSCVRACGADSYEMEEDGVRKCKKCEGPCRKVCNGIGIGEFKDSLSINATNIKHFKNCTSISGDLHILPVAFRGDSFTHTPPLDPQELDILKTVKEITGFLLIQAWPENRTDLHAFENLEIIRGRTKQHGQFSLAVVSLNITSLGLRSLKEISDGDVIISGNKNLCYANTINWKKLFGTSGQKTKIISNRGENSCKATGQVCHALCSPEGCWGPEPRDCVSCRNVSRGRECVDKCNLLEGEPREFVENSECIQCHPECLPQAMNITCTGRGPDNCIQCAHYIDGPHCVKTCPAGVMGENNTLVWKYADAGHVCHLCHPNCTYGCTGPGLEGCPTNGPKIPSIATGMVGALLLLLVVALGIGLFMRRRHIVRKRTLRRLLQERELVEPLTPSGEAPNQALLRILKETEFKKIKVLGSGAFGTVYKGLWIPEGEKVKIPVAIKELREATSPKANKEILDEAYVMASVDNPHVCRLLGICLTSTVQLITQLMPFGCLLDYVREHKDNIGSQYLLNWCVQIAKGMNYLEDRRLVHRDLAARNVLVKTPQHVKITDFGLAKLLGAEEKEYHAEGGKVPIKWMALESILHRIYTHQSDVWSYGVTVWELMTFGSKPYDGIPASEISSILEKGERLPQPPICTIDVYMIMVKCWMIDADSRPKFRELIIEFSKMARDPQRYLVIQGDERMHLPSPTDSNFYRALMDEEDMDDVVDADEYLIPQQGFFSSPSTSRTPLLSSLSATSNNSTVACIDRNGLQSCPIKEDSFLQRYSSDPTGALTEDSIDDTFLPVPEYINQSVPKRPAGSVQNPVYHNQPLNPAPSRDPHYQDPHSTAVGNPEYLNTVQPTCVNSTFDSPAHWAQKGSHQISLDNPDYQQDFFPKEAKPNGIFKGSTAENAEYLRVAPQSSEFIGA
Serine/threonine-protein kinase 24, sequence (Q9Y6E0 whole entry): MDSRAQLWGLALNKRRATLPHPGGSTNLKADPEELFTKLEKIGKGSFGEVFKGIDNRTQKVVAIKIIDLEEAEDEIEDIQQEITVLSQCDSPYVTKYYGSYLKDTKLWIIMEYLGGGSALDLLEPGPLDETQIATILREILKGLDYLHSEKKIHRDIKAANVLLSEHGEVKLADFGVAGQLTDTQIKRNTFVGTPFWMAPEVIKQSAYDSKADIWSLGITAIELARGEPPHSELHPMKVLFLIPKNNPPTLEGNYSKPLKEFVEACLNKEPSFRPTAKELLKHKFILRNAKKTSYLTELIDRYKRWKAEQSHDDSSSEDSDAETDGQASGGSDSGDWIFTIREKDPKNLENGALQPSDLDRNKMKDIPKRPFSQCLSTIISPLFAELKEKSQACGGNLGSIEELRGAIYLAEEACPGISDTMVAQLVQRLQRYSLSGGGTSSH

CCOc1cc(N2CCC(O)CC2)ccc1Nc1ncc2c(n1)N(C)c1ccccc1C(=O)N2C
inhibition [1]: 2.2% | Vd [2]: 3.4 L/kg | inhibition [3]: 9.9% | IC50 [4]: > 50 µM | inhibition at 2 µM [5]: 9.4% | inhibition [6]: -0.5% | inhibition [7]: 4.7% | inhibition [8]: -2.6% | inhibition [9]: 5%
